The text below walks through data of BindingDB's records for doi:10.1021/jm960074e (National Cancer Institute-Bethesda, 1996).

This test has as its target Integrase (Human immunodeficiency virus 1, UniProt Q7ZJM1). Put plainly: Inhibitory activity against HIV-1 integrase. In outline:
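Purified recombinant wild-type HIV-1 integrase, 200 nM final, preincubated with inhibitor for 30 min at 30 °C. Buffer: 25 mM MOPS pH 7.2, 7.5 mM MnCl2, 50 mM NaCl, 10% DMSO, 10% glycerol, BSA, DTT, 2-mercaptoethanol. Then 20 nM 5'-32P-labeled 21mer U5 duplex added for 60 min. Products run on denaturing 20% polyacrylamide gel and quantified by phosphorimager.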

pIC50: −log10 of the molar value.

Chain of Integrase (Q7ZJM1 whole entry): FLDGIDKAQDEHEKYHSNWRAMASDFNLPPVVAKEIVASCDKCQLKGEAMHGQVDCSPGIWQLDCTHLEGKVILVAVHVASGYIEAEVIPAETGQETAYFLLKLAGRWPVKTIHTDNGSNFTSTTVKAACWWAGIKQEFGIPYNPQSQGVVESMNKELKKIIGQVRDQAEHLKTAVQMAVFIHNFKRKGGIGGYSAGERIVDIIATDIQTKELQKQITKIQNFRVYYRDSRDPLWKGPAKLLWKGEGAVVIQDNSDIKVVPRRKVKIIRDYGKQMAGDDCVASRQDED

With `CCOc1ccc(C(=C2C(=O)C(=O)c3ccccc3C2=O)c2c(O)c(O)c3ccccc3c2O)cc1OC` [2-[4-ethoxy-3-methoxyphenyl(3-hydroxy-1,4-dioxo-1,4-dihydro-2-naphthalenyl)methyl]-3-hydroxy-1,4-dihydro-1,4-naphthalenedione], the pIC50 (as a rule, the negative decadic logarithm of the IC50, by convention in mol/L) was 4.00.

Regarding `CN(C)c1ccc(C(=C2C(=O)C(=O)c3ccccc3C2=O)c2c(O)c(O)c3ccccc3c2O)cc1` [NSC-92203], the negative logarithm of the IC50 (pIC50) is below 4.00. Take `CC(=C1C(=O)C(=O)c2ccccc2C1=O)c1c(O)c(O)c2ccccc2c1O` [2-hydroxy-3-[1-(3-hydroxy-1,4-dioxo-1,4-dihydro-2-naphthalenyl)ethyl]-1,4-dihydro-1,4-naphthalenedione]: the pIC50 was below 4.00.

In turn, `O=C1Oc2ccccc2C(O)C1Cc1c(O)c2ccccc2oc1=O` (stereo not given) [NSC-41834] gave a negative-log IC50 (pIC50) below 4.00. `Cc1ccc(S(=O)(=O)NN=C(CCN2CCCC2)CC(c2ccccc2)c2c(O)c3ccccc3oc2=O)cc1` (stereo not given) [NSC-647410]: the pIC50 was below 4.00. The compound `CC(=O)c1cccc(NC(=O)C(=O)c2c(O)c3ccccc3oc2=O)c1` [N-(3-Acetyl-phenyl)-2-(4-hydroxy-2-oxo-2H-chromen-3-yl)-2-oxo-acetamide] had a negative-log IC50 (pIC50) below 4.00. Next, `O=C1C(=O)c2ccccc2C(=O)C1=C(c1ccc(Cl)cc1)c1c(O)c(O)c2ccccc2c1O` [2-[4-chlorophenyl(3-hydroxy-1,4-dioxo-1,4-dihydro-2-naphthalenyl)methyl]-3-hydroxy-1,4-dihydro-1,4-naphthalenedione]: below 4.00; `O=C(c1cccc([N+](=O)[O-])c1)c1c(O)c2ccccc2oc1=O` [NSC-133800]: below 4.00.

Turning to `O=C1C(=O)C(Sc2ccccc2)C(=O)c2ccccc21` (stereo not given) [NSC-108029], the negative-log IC50 (pIC50) was below 4.00. Compound `COc1cc(C(=C2C(=O)C(=O)c3ccccc3C2=O)c2c(O)c(O)c3ccccc3c2O)cc(OC)c1OC` [NSC-117278] showed a pIC50 below 4.00.
